Assay results from ChEMBL document CHEMBL1759833, “Synthesis and biological evaluation of some 4-functionalized-pyrazoles as antimicrobial agents” (2011).
Values after ≈ are worked out from the molar mass of the structure shown.

What was measured:
Type in all cases: functional
Staphylococcus aureus [1] = assay: Antibacterial activity against Staphylococcus aureus MTCC 96 for 24 hrs by agar diffusion method
Summary of the method: (§1)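 Agar well diffusion on Mueller Hinton agar plates swabbed with bacterial suspension of approx. 1.5 × 10⁸ cfu/mL. 8 mm wells were loaded with compound at 4.0 mg/mL in DMSO. Plates were incubated 37 °C for 24 h. Read-out was inhibition zone diameter in mm, including the 8 mm well, as mean of three replicates. Controls were DMSO (negative) and ciprofloxacin (positive).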

Aspergillus niger = assay: Antifungal activity against Aspergillus niger MTCC 282 assessed as inhibition of mycelial growth for 7 days by poisoned food method
Summary of the method: (§2)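 Poisoned food method. Compound at 4.0 mg/mL in DMSO was mixed into agar, poured and solidified at room temperature. Each plate was inoculated centrally with an 8 mm plug from an actively growing colony and incubated at 25 °C for 7 days. Colony diameter was converted to percent mycelial inhibition, in triplicate. Controls were DMSO (negative) and fluconazole (positive).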

Staphylococcus aureus [2] = assay: Antibacterial activity against Staphylococcus aureus MTCC 96 for 24 hrs by macrodilution method; conditions: MTCC 96, 24 h
Summary of the method: (§3)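 MIC by NCCLS macrodilution tube method. Tubes were inoculated with bacteria at 1.5 × 10⁸ cfu/mL and incubated at 37 °C for 24 h. Turbidity was scored visually. Ciprofloxacin served as control.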

Aspergillus flavus = assay: Antifungal activity against Aspergillus flavus MTCC 871 assessed as inhibition of mycelial growth for 7 days by poisoned food method; summary of the method: as §2
Bacillus subtilis [3] = assay: Antibacterial activity against Bacillus subtilis MTCC 121 for 24 hrs by agar diffusion method; summary of the method: as §1
Bacillus subtilis [4] = assay: Antibacterial activity against Bacillus subtilis MTCC 121 for 24 hrs by macrodilution method; conditions: MTCC 121, 24 h; summary of the method: as §3

Compound	diameter of the inhibition zone (DIZ) (Staphylococcus aureus [1]) [mm]	inhibition (INH) (Aspergillus niger) [%]	MIC (Staphylococcus aureus [2]) [µg/mL]	inhibition (INH) (Aspergillus flavus) [%]	diameter of the inhibition zone (DIZ) (Bacillus subtilis [3]) [mm]	MIC (Bacillus subtilis [4]) [µg/mL]
NS(=O)(=O)c1ccc(-n2cc(C(=O)O)c(-c3ccc(Br)cc3)n2)cc1	15.6	51.1	128 (≈ 303 µM)	45.5	14.3	> 128
COc1ccc(-c2nn(-c3ccc(S(N)(=O)=O)cc3)cc2C(=O)O)cc1	15.6	44.4	128 (≈ 343 µM)	44.4	17	64 (≈ 171 µM)
NS(=O)(=O)c1ccc(-n2cc(C(=O)O)c(-c3ccc([N+](=O)[O-])cc3)n2)cc1	14.6	61.1	> 128	57.7	15	128 (≈ 330 µM)
NS(=O)(=O)c1ccc(-n2cc(C(=O)O)c(-c3ccccc3)n2)cc1	15.3	50	128 (≈ 373 µM)	55.5	16.6	128 (≈ 373 µM)
Cc1ccc(-c2nn(-c3ccc(S(N)(=O)=O)cc3)cc2C(=O)O)cc1	14.6	46.6	> 128	51.1	17.3	64 (≈ 179 µM)
NC(=S)c1cn(-c2ccc(S(N)(=O)=O)cc2)nc1-c1cccs1	20.3	61.1	64 (≈ 176 µM)	55.5	17.6	64 (≈ 176 µM)
NC(=S)c1cn(-c2ccc(S(N)(=O)=O)cc2)nc1-c1ccccc1	15.3	50	128 (≈ 357 µM)	53.3	15	128 (≈ 357 µM)
NC(=S)c1cn(-c2ccc(S(N)(=O)=O)cc2)nc1-c1ccc(Cl)cc1	18.3	50	64 (≈ 163 µM)	52.5	14.6	> 128
O=C(O)c1cn(C2CC2)c2cc(N3CCNCC3)c(F)cc2c1=O [CIPROFLOXACIN]	27.6		5 (≈ 15.1 µM)		26.3	5 (≈ 15.1 µM)
OC(Cn1cncn1)(Cn1cncn1)c1ccc(F)cc1F [FLUCONAZOLE]		75.3		74.6		
NC(=S)c1cn(-c2ccc(S(N)(=O)=O)cc2)nc1-c1ccc(Br)cc1	21.6	44.4	32 (≈ 73.2 µM)	51.1	18.3	64 (≈ 146 µM)
COc1ccc(-c2nn(-c3ccc(S(N)(=O)=O)cc3)cc2C(N)=S)cc1	16.6	55.5	128 (≈ 329 µM)	57.7	15.6	128 (≈ 329 µM)
Cc1ccc(-c2nn(-c3ccc(S(N)(=O)=O)cc3)cc2C(N)=S)cc1	21.6	44.4	32 (≈ 85.9 µM)	51.1	16.3	128 (≈ 344 µM)
NS(=O)(=O)c1ccc(-n2cc(C(=O)O)c(-c3ccc(Cl)cc3)n2)cc1	18.6	45.5	64 (≈ 169 µM)	44.4	21.6	32 (≈ 84.7 µM)
NS(=O)(=O)c1ccc(-n2cc(C(=O)O)c(-c3cccs3)n2)cc1	18.6	57.7	64 (≈ 183 µM)	55.5	15.6	128 (≈ 366 µM)
NC(=S)c1cn(-c2ccc(S(N)(=O)=O)cc2)nc1-c1ccc(F)cc1	17.6	44.4	64 (≈ 170 µM)	61.1	15.3	128 (≈ 340 µM)
NS(=O)(=O)c1ccc(-n2cc(C(=O)O)c(-c3ccc(F)cc3)n2)cc1	15	52.5	128 (≈ 354 µM)	48.8	18.6	64 (≈ 177 µM)
